E-selectin induc: E-selectin induction on HUVECs. hit rate 0.37% among 260,000. activation, % at 7.58 µM. HUVEC E-selectin immunofluorescence imaging; normalized: neutral wells 0, TNF-alpha wells 100. AID 686992;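 active = mean E-selectin-positive cell signal at least 10% of the positive control, reached in at least 60% of replicates, without over 20% cell loss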
Target sequence (P16581 whole entry, looked up): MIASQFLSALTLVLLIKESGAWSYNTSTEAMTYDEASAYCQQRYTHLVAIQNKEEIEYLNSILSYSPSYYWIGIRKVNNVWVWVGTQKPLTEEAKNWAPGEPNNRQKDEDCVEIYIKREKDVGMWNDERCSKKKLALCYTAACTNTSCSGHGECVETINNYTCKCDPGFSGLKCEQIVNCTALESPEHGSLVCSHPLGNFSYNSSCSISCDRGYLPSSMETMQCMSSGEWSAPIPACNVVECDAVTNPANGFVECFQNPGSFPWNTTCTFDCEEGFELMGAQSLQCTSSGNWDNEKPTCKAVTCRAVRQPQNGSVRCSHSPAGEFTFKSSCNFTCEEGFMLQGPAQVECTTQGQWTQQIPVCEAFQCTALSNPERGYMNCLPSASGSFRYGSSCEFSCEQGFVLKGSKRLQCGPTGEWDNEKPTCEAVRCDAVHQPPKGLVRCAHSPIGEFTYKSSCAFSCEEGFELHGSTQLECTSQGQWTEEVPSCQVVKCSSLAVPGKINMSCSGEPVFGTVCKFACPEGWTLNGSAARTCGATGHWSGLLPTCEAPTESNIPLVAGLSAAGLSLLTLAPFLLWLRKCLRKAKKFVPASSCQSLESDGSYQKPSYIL
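material = human umbilical vein endothelial cells (HUVEC), E-selectin induction | quantity = 3,000 cells/well | medium = EGM-2 growth medium on 0.1% gelatin-coated wells | technique = immunofluorescence imaging | read-out basis = % PE-positive cells | control set = TNF-alpha positive control, DMSO neutral control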
Cneo AK release: causes C. neoformans cell lysis | adenylate kinase release luminescence, 4 h; normalised: neutral wells 0, clomiphene wells 100 | lysis activity, % at 15 µM | hit rate 0.2% among 360,000;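 active = mean lysis activity across replicates of at least 80%, whatever share of replicates individually reach that level; inactive = mean lysis activity below 80%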
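Material: C. neoformans cells; Schedule: 4 h static compound exposure, 37 °C, read 1 h post-reagent; Measured by: adenylate kinase release luminescence; Read-out: signal increase indicating cell lysis; Controls: Clomiphene as positive lysis control.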
miR-122 sensor: inhibitors of miR-122 in Huh7 cells | Huh7 miR-122 Renilla luciferase sensor, 48 h; neutral wells = 0, positive control = 100 | activation (reporter increase), % at 12.5 µM | hit rate 0.3% among 340,000;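 active = mean replicate activation score at least 90 and every replicate individually at or above 90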;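 also: higher luciferase means less miR-122 activity so hits act as miR-122 inhibitors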
Ecoli rRNA inh: inhibits bacterial ribosomal RNA function over humanized ribosomes | E. coli WT GFP vs humanized-ribosome RFP mutants, fluorescence, 24 h; hits give low values; DMSO median 0, no signal -100 | GFP signal change (wild-type ribosome), % (concentration not given with the values) | hit rate 1.6% among 350,000;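 active = significant combined selectivity score with lowered wild-type GFP, culture density cut under 30%, mutant RFP and density less affected; inactive = any of these conditions unmet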
DENV2 CPE: DENV2-induced cell death inhibition; DENV2-infected cells, cytopathic effect rescue, plate reader; CPE inhibition, % at 9.99 µM; hit rate 1.7% among 350,000; AID 651640; in the data active = CPE inhibition above about 20%, passing the limit was not always enough; tested in BHK-21 cells
Numbers stand for hits; ! = not active in a repeat. The list is not random: actives were taken first. Their share in the collection is about 3.1%.

For C[C@H]1CN(C)C(=O)c2cccc(N(C)C)c2O[C@H]1CN(C)C the results were Ecoli rRNA inh inactive.
Screening CCO[C@H]1OC(C(=O)N2CCCC2)=C[C@@H](c2ccc3c(c2)OCO3)[C@@H]1CCCO returned Cneo AK release inactive and DENV2 CPE inactive.
For Cc1n[nH]c(C)c1N=Nc1ccc(Br)cc1 the results were Cneo AK release inactive, Ecoli rRNA inh -36 and DENV2 CPE inactive.
For C[C@H](CO)N1C[C@H](C)[C@H](CN(C)C(=O)Nc2ccc(C(F)(F)F)cc2)OCCCC[C@H](C)Oc2ccc(NC(=O)Nc3ccccc3)cc2C1=O the results were E-selectin induc inactive, Cneo AK release inactive, miR-122 sensor inactive, Ecoli rRNA inh inactive and DENV2 CPE inactive.
`C[C@@H]1CN([C@H](C)CO)C(=O)c2c(c3ccccc3n2C)-c2ccccc2CO[C@H]1CN(C)S(=O)(=O)c1ccc(Cl)cc1` gave E-selectin induc inactive, Cneo AK release 107.0, Ecoli rRNA inh inactive and DENV2 CPE inactive.
`COc1cccc(C(=O)Nc2ccc3c(c2)OC[C@H](C)NC[C@@H](C)[C@@H](OC)CN(C)C3=O)c1` gave E-selectin induc inactive, Cneo AK release inactive, miR-122 sensor inactive, Ecoli rRNA inh inactive and DENV2 CPE inactive.
C[C@@H]1CN([C@@H](C)CO)C(=O)c2cc(C#Cc3ccccc3F)cnc2O[C@@H]1CN(C)C(=O)c1ccc2c(c1)OCO2 was read as E-selectin induc inactive, Cneo AK release inactive, miR-122 sensor inactive, Ecoli rRNA inh inactive and DENV2 CPE inactive.
C=CCN(C(=O)c1csnn1)C(C(=O)NC1CCCCC1)c1ccccc1 (stereo not drawn) was read as E-selectin induc 31.5, Cneo AK release inactive, miR-122 sensor inactive, Ecoli rRNA inh inactive and DENV2 CPE inactive.
Screening CC(C)c1ccc(NC(=O)Nc2nc(C(N)c3ccccc3Cl)cs2)cc1 (stereo not drawn) returned E-selectin induc inactive, Cneo AK release inactive, miR-122 sensor inactive, Ecoli rRNA inh inactive and DENV2 CPE 23.
CCOc1ccc(NS(=O)(=O)c2cc3c(cc2C)N(C)CCO3)cc1 was read as Cneo AK release inactive, miR-122 sensor inactive, Ecoli rRNA inh inactive and DENV2 CPE inactive.
For O=C(NC1CCCCC1)c1cccc2c1C(=O)c1ccc(N3CCCC3)cc1S2(=O)=O the results were E-selectin induc inactive, Cneo AK release inactive, miR-122 sensor inactive and Ecoli rRNA inh inactive.
For COc1cc(C(CCN2CCCC(C)C2)c2c(OC)cc(OC)c3c2OC(=O)CC3c2ccc(N(C)C)cc2)cc(OC)c1OC (stereo not drawn) the results were Cneo AK release inactive.
For OCC1CCCN(C(=S)Nc2ccc(Nc3ccccc3)cc2)C1 (stereo not drawn) the results were Cneo AK release inactive, miR-122 sensor inactive, Ecoli rRNA inh -27 and DENV2 CPE inactive.
For O=C(N/N=C/c1ccco1)c1cc(-c2ccc(Cl)cc2)n[nH]1 the results were E-selectin induc inactive, Ecoli rRNA inh -19 and DENV2 CPE inactive.
CCC(=O)Nc1ccc2c(c1)C(=O)N(C)C[C@@H](OC)[C@H](C)CN(C(=O)C1CCC1)[C@@H](C)CO2 was read as E-selectin induc inactive, miR-122 sensor inactive and Ecoli rRNA inh inactive.
For O=C(NC(O)C(=O)c1ccccc1)c1cccs1 (stereo not drawn) the results were Cneo AK release inactive, miR-122 sensor inactive, Ecoli rRNA inh inactive and DENV2 CPE inactive.
c1ccc2[nH]c(CCCCc3nc4ccccc4[nH]3)nc2c1 was read as Cneo AK release inactive, miR-122 sensor inactive, Ecoli rRNA inh inactive and DENV2 CPE inactive.
Screening COc1ccc(-c2cc(C)no2)cc1S(=O)(=O)Nc1cccc(C)c1 returned Cneo AK release inactive, miR-122 sensor 117.3, Ecoli rRNA inh inactive and DENV2 CPE inactive.
`CCOC(=O)N(C)C[C@@H]1OCc2cnnn2CCCC(=O)N([C@@H](C)CO)C[C@@H]1C` gave E-selectin induc inactive, Cneo AK release inactive, miR-122 sensor inactive, Ecoli rRNA inh inactive and DENV2 CPE 70.1!.
`C[C@H](CO)N1C[C@H](C)[C@@H](CN(C)C(=O)c2cccc(F)c2)Oc2cc(C#CC3CCCC3)ccc2S1(=O)=O` gave E-selectin induc inactive, miR-122 sensor inactive and Ecoli rRNA inh inactive.
For CCCC(=O)Nc1nc2c(OC)ccc(OC)c2s1 the results were Cneo AK release inactive, miR-122 sensor inactive, Ecoli rRNA inh inactive and DENV2 CPE inactive.

Bioassay records deposited in PubChem by Broad Institute.
